# Laboratory results reported in ChEMBL document CHEMBL1795281, “Prenylated Polyhydroxy-p-terphenyls from Aspergillus taichungensis ZHN-7-07” (J Nat Prod, 2011).
# Assays:
# Assay type in all cases: functional, cell-based
# HL-60 = test: Cytotoxicity against human HL60 cells by MTT assay
# Summary of the method: (§1)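 MTT read-out on HL-60 and P-388 cell lines, with adriamycin as the positive control. IC50 values are means of three independent experiments.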
# P388 = test: Cytotoxicity against mouse P388 cells by MTT assay; summary of the method: as §1
# A549 = test: Cytotoxicity against human A549 cells by SRB assay
# Summary of the method: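 SRB staining assay on A-549 cells, run alongside an adriamycin positive control. IC50 values are means of three independent experiments.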
SMILES,IC50 (HL-60),IC50 (P388),IC50 (A549)
COc1cc(-c2ccc(O)cc2)c(OC)c(O)c1-c1cc(O)c(O)c(CC=C(C)C)c1 [PRENYLTERPHENYLLIN C],28.2 µM,86.2 µM,> 100 µM
COc1cc(-c2ccc(O)cc2)c(OC)c(O)c1-c1ccc(O)c(CC=C(C)C)c1 [PRENYLTERPHENYLLIN],2.75 µM,1.99 µM,3.62 µM
COc1cc(-c2ccc(O)c(CC=C(C)C)c2)c(OC)c(O)c1-c1ccc(O)c(O)c1 [PRENYLTERPHENYLLIN A],1.53 µM,10.9 µM,8.32 µM
COc1ccc(-c2cc(OC)c3c(oc4cc(O)c(O)cc43)c2OC)cc1 [CANDIDUSIN C],16.5 µM,96.9 µM,83.6 µM
COc1cc(-c2ccc(O)c(O)c2)c(OC)c(O)c1-c1ccc(O)c(O)c1,11 µM,9.13 µM,14.3 µM
COc1cc2oc3c(OC)c(-c4ccc(O)c(CC=C(C)C)c4)cc(OC)c3c2cc1OC [PRENYLCANDIDUSIN B],76.7 µM,1.57 µM,8.61 µM
COc1cc(-c2ccc(O)cc2)c(OC)c(O)c1-c1ccc(O)c(O)c1,9.86 µM,28.1 µM,34.7 µM
COc1cc(-c2ccccc2)c(OC)c(O)c1-c1ccc(O)c(O)c1,9.89 µM,2.7 µM,40.7 µM
COc1cc2oc3c(OC)c(-c4ccc(O)c(CC=C(C)C)c4)cc(OC)c3c2cc1O [PRENYLCANDIDUSIN C],10.1 µM,75.7 µM,12.3 µM
COc1c(-c2ccc(O)cc2)cc(OC)c2c1oc1cc(O)c(O)cc12 [CANDIDUSIN A],77.6 µM,46.8 µM,19.3 µM
COc1cc(-c2ccc(O)cc2)c(OC)c(O)c1-c1ccc(O)cc1 [TERPHENYLLIN],11 µM,17.8 µM,12.2 µM
COc1c(-c2ccc(O)c(CC=C(C)C)c2)cc(OC)c2c1oc1cc(O)c(O)cc12 [PRENYLCANDIDUSIN A],11.8 µM,16.5 µM,53.2 µM
COc1cc(-c2ccc(O)c(CC=C(C)C)c2)c(OC)c(O)c1-c1ccc(O)cc1 [PRENYLTERPHENYLLIN B],38.6 µM,12.6 µM,> 100 µM
